From ChEMBL document CHEMBL2150978, “Phosphorodiamidates as a promising new phosphate prodrug motif for antiviral drug discovery: application to anti-HCV agents” (J Med Chem, 2011)

How the values were obtained:
[1] = Cytotoxicity against human HuH7 cells after 3 days; format: cell-based, Huh-7
Outline: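 Huh7 replicon cells seeded at 2 × 10⁴ per well one day before dosing. Four-fold serial dilutions in growth medium, no-drug controls on each plate. Incubated 3 days at 37 °C, 5% CO₂. Viability read by CellTiter-Glo luminescence after 20 min with reagent.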

[2] = system: Hepatitis C virus; assay: Antiviral activity against Hepatitis C virus subtype 1b Con1 infected in human Huh7 cells assessed as inhibition of HCV replicon-encoded Renilla luciferase reporter activity after 72 hrs by HCV replicon assay; format: functional, organism-based, Hepacivirus hominis; settings: Con1, Huh-7, 72 h
Outline: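 Huh7 cells stably carrying a bicistronic subgenomic genotype 1b (Con1) replicon with Renilla luciferase reporter, seeded at 2 × 10⁴ cells/well the day before. Four-fold serial dilutions in growth medium, no-drug controls on each plate; 3 days at 37 °C, 5% CO₂. Luciferase reagent 20 min, then luminescence (RLU) read; EC₅₀ derived.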

## COc1nc(N)nc2c1ncn2[C@@H]1O[C@H](COP(=O)(N[C@@H](CC(C)C)C(=O)OCC(C)(C)C)N[C@@H](CC(C)C)C(=O)OCC(C)(C)C)[C@@H](O)[C@@]1(C)O (mixture of isomers)
[1]
  CC50 at 72 h: 27 µM
[2]
  EC50: 0.47 µM
  EC90: 2.4 µM

## COc1nc(N)nc2c1ncn2[C@@H]1O[C@H](COP(=O)(NC2CC2)N[C@@H](C)C(=O)OCC(C)(C)C)[C@@H](O)[C@@]1(C)O (mixture of isomers)
[1]
  CC50 at 72 h: > 100 µM
[2]
  EC50: 0.87 µM
  EC90: 4.7 µM

## CCCCNP(=O)(NCCCC)OC[C@H]1O[C@@H](n2cnc3c(OC)nc(N)nc32)[C@](C)(O)[C@@H]1O (mixture of isomers)
[1]
  CC50 at 72 h: > 100 µM
[2]
  EC50: 37.8 µM
  EC90: > 40 µM

## CC[C@H](C)[C@H](NP(=O)(N[C@H](C(=O)OC)[C@@H](C)CC)OC[C@H]1O[C@@H](n2cnc3c(OC)nc(N)nc32)[C@](C)(O)[C@@H]1O)C(=O)OC (mixture of isomers)
[1]
  CC50 at 72 h: > 100 µM
[2]
  EC50: 5.17 µM
  EC90: 29.5 µM

## COc1nc(N)nc2c1ncn2[C@@H]1O[C@H](COP(=O)(NCC(=O)OCc2ccccc2)NCC(=O)OCc2ccccc2)[C@@H](O)[C@@]1(C)O (mixture of isomers)
[1]
  CC50 at 72 h: > 100 µM
[2]
  EC50: 0.6 µM
  EC90: 1.8 µM

## CCOC(=O)[C@H](C)NP(=O)(N[C@@H](C)C(=O)OCC)OC[C@H]1O[C@@H](n2cnc3c(OC)nc(N)nc32)[C@](C)(O)[C@@H]1O (mixture of isomers)
[1]
  CC50 at 72 h: > 100 µM
[2]
  EC50: 1.2 µM
  EC90: 4.1 µM

## COc1nc(N)nc2c1ncn2[C@@H]1O[C@H](COP(=O)(N2CCOCC2)N2CCOCC2)[C@@H](O)[C@@]1(C)O (mixture of isomers)
[1]
  CC50 at 72 h: > 100 µM
[2]
  EC50: > 100 µM
  EC90: > 100 µM

## CCCOC(=O)[C@H](C)NP(=O)(N[C@@H](C)C(=O)OCCC)OC[C@H]1O[C@@H](n2cnc3c(OC)nc(N)nc32)[C@](C)(O)[C@@H]1O (mixture of isomers)
[1]
  CC50 at 72 h: > 100 µM
[2]
  EC50: 0.28 µM
  EC90: 1.2 µM

## CCCCCNP(=O)(N[C@@H](C)C(=O)OCC(C)(C)C)OC[C@H]1O[C@@H](n2cnc3c(OC)nc(N)nc32)[C@](C)(O)[C@@H]1O (mixture of isomers)
[1]
  CC50 at 72 h: > 100 µM
[2]
  EC50: 0.11 µM
  EC90: 0.52 µM

## COc1nc(N)nc2c1ncn2[C@@H]1O[C@H](COP(=O)(N[C@@H](C)C(=O)OCC(C)(C)C)N[C@@H](C)C(=O)OC2CCCCC2)[C@@H](O)[C@@]1(C)O (mixture of isomers)
[1]
  CC50 at 72 h: > 100 µM
[2]
  EC50: 0.04 µM
  EC90: 0.15 µM

## COc1nc(N)nc2c1ncn2[C@@H]1O[C@H](COP(=O)(Nc2cccc3ccccc23)N[C@@H](C)C(=O)OCC(C)(C)C)[C@@H](O)[C@@]1(C)O (mixture of isomers)
[1]
  CC50 at 72 h: > 100 µM
[2]
  EC50: 0.13 µM
  EC90: 0.56 µM

## CCOc1nc(N)nc2c1ncn2[C@@H]1O[C@H](COP(=O)(N[C@@H](C)C(=O)OCc2ccccc2)N[C@@H](C)C(=O)OCc2ccccc2)[C@@H](O)[C@@]1(C)O (mixture of isomers)
[1]
  CC50 at 72 h: 62 µM
[2]
  EC50: 0.29 µM
  EC90: 1 µM

## COc1nc(N)nc2c1ncn2[C@@H]1O[C@H](COP(=O)(N[C@@H](Cc2ccccc2)C(=O)OC2CCCCC2)N[C@@H](Cc2ccccc2)C(=O)OC2CCCCC2)[C@@H](O)[C@@]1(C)O (mixture of isomers)
[1]
  CC50 at 72 h: 25 µM
[2]
  EC50: 0.5 µM
  EC90: 2 µM

## COc1nc(N)nc2c1ncn2[C@@H]1O[C@H](COP(=O)(N[C@@H](C)C(=O)OCC2CC2)N[C@@H](C)C(=O)OCC2CC2)[C@@H](O)[C@@]1(C)O (mixture of isomers)
[1]
  CC50 at 72 h: > 100 µM
[2]
  EC50: 0.21 µM
  EC90: 0.66 µM

## COc1nc(N)nc2c1ncn2[C@@H]1O[C@H](COP(=O)(N[C@@H](C)C(=O)OC2CCCCC2)N[C@@H](C)C(=O)OC2CCCCC2)[C@@H](O)[C@@]1(C)O (mixture of isomers)
[1]
  CC50 at 72 h: > 100 µM
[2]
  EC50: 0.05 µM
  EC90: 0.19 µM

## COc1nc(N)nc2c1ncn2[C@@H]1O[C@H](COP(=O)(NCCC(=O)OCc2ccccc2)NCCC(=O)OCc2ccccc2)[C@@H](O)[C@@]1(C)O (mixture of isomers)
[1]
  CC50 at 72 h: > 100 µM
[2]
  EC50: 3.8 µM
  EC90: > 10 µM

## COc1nc(N)nc2c1ncn2[C@@H]1O[C@H](COP(=O)(N[C@@H](C)C(=O)OC2CCCCO2)N[C@@H](C)C(=O)OC2CCCCO2)[C@@H](O)[C@@]1(C)O (mixture of isomers)
[1]
  CC50 at 72 h: > 100 µM
[2]
  EC50: 13.3 µM
  EC90: 29.3 µM

## COc1nc(N)nc2c1ncn2[C@@H]1O[C@H](COP(=O)(Nc2ccccc2)N[C@@H](C)C(=O)OCC(C)(C)C)[C@@H](O)[C@@]1(C)O (mixture of isomers)
[1]
  CC50 at 72 h: > 100 µM
[2]
  EC50: 0.27 µM
  EC90: 0.82 µM

## COc1nc(N)nc2c1ncn2[C@@H]1O[C@H](COP(=O)(N[C@@H](C)C(=O)OCC(C)C)N[C@@H](C)C(=O)OCC(C)C)[C@@H](O)[C@@]1(C)O (mixture of isomers)
[1]
  CC50 at 72 h: > 100 µM
[2]
  EC50: 0.07 µM
  EC90: 0.26 µM

## COc1nc(N)nc2c1ncn2[C@@H]1O[C@H](COP(=O)(N[C@@H](Cc2ccccc2)C(=O)OCc2ccccc2)N[C@@H](Cc2ccccc2)C(=O)OCc2ccccc2)[C@@H](O)[C@@]1(C)O (mixture of isomers)
[1]
  CC50 at 72 h: 67 µM
[2]
  EC50: 0.32 µM
  EC90: 1.35 µM

## COC(=O)[C@H](Cc1ccc(OC(C)(C)C)cc1)NP(=O)(N[C@@H](Cc1ccc(OC(C)(C)C)cc1)C(=O)OC)OC[C@H]1O[C@@H](n2cnc3c(OC)nc(N)nc32)[C@](C)(O)[C@@H]1O (mixture of isomers)
[1]
  CC50 at 72 h: 89 µM
[2]
  EC50: 0.11 µM
  EC90: 0.5 µM

## COc1nc(N)nc2c1ncn2[C@@H]1O[C@H](COP(=O)(N2CCC[C@H]2C(=O)OCC(C)(C)C)N2CCC[C@H]2C(=O)OCC(C)(C)C)[C@@H](O)[C@@]1(C)O (mixture of isomers)
[1]
  CC50 at 72 h: 56 µM
[2]
  EC50: 0.81 µM
  EC90: 2 µM

## COc1nc(N)nc2c1ncn2[C@@H]1O[C@H](COP(=O)(NCC(=O)OCC(C)(C)C)NCC(=O)OCC(C)(C)C)[C@@H](O)[C@@]1(C)O (mixture of isomers)
[1]
  CC50 at 72 h: > 100 µM
[2]
  EC50: 0.13 µM
  EC90: 0.6 µM

## COc1nc(N)nc2c1ncn2[C@@H]1O[C@H](COP(=O)(N[C@H](C(=O)OCC(C)(C)C)c2ccccc2)N[C@H](C(=O)OCC(C)(C)C)c2ccccc2)[C@@H](O)[C@@]1(C)O (mixture of isomers)
[1]
  CC50 at 72 h: 24 µM
[2]
  EC50: 0.27 µM
  EC90: 1.5 µM

## COc1nc(N)nc2c1ncn2[C@@H]1O[C@H](COP(=O)(N[C@@H](C)C(=O)O[C@@H](C)c2ccccc2)N[C@@H](C)C(=O)O[C@@H](C)c2ccccc2)[C@@H](O)[C@@]1(C)O (mixture of isomers)
[1]
  CC50 at 72 h: 88 µM
[2]
  EC50: 0.49 µM
  EC90: 1.7 µM

## COc1nc(N)nc2c1ncn2[C@@H]1O[C@H](COP(=O)(N[C@H](C(=O)OCC(C)(C)C)C(C)C)N[C@H](C(=O)OCC(C)(C)C)C(C)C)[C@@H](O)[C@@]1(C)O (mixture of isomers)
[1]
  CC50 at 72 h: 32 µM
[2]
  EC50: 0.72 µM
  EC90: 2.5 µM

## COc1nc(N)nc2c1ncn2[C@@H]1O[C@H](COP(=O)(NCc2ccccc2)N[C@@H](C)C(=O)OCC(C)(C)C)[C@@H](O)[C@@]1(C)O (mixture of isomers)
[1]
  CC50 at 72 h: > 100 µM
[2]
  EC50: 0.43 µM
  EC90: 1.9 µM
